Compound activity deposited in PubChem BioAssay by several laboratories.
This is a sample that favours compounds with a hit; in the whole collection about 0.83% have one here.
CRFBP-R2 agonist: CRF-BP/CRF-R2 complex agonism | HEK293 CRF-R2/CRF-BP, calcium dye fluorescence (FLIPR); percent of saturating CRF peptide response | activation, % at 13.2 µM | 0.46% of 350,000 active | AID 588473;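 active = activation of at least 50%, plus an integration ratio under a set limit after plate pattern correction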;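 also: plate controls were neutral control wells without compound for no effect and CRF at EC100 for full effect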
OXTR potentiator: potentiators of human oxytocin receptor; activation, % at 3 µM; 0.061% of 320,000 active; CHO-OTR cells, Fluo-8 calcium fluorescence, potentiator mode; 0% = oxytocin EC15, 100% = EC100; P30559;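 active = activation above that plate's cutoff, the mean activation of tested compounds plus 3 SD, cut at about 6.6% in these data, passing the limit was not always enough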;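 also: 100% uses oxytocin at 75 nM as the full agonist control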
Target sequence (P30559 whole entry, looked up): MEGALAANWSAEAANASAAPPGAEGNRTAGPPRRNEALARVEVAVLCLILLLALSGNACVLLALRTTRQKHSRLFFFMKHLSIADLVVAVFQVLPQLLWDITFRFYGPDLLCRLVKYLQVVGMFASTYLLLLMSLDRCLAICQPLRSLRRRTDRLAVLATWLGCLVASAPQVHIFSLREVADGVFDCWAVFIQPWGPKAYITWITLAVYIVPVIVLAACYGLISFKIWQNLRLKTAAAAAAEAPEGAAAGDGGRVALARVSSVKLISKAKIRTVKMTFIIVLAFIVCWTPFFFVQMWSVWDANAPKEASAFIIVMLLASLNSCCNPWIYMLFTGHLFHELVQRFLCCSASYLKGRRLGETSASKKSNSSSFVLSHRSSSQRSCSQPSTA
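Assay system: CHO cell line stably expressing human OTR. Reagent: EC15 oxytocin agonist. Dosing: single dose, 3.0 µM nominal final compound concentration. Timing: compound 6 min at room temperature before oxytocin, 100 s read. Signal: kinetic Fluo-8 calcium fluorescence. Controls: oxytocin EC15 low and EC100 high.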
zfTRPN1 agonist: agonists of zebrafish TRPN1 channel; activation, % at 3 µM; HEK293 zebrafish TRPN1-YFP, Fluo-8 calcium fluorescence; 100% = response to 87 µM carbachol; 0.18% of 220,000 active;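 active = activation above its plate's cutoff, the mean activation of test wells on that plate plus 3 SD, cut at about 19% in these data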;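 also: 0% = DMSO alone and 100% = 87 µM carbachol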
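System: zebrafish TRPN1-YFP in HEK293 cells / Dosing: 3 µM single point / Timing: dye loading 1 h at 37 °C, then 30 min room temperature / Signal: Fluo-8 calcium fluorescence, excitation 470-495 nm, emission 515-575 nm / Read-out basis: percent activation from peak over basal fluorescence ratio, control-normalized / Control set: high carbachol 87 µM, low DMSO alone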
V1R ag counter: activates human V1a receptor in oxytocin agonist counter-screen | AID 2797 | P37288 | activation, % at 3 µM | CHO-V1R cells, Fluo-8 calcium fluorescence, agonist mode; 0% DMSO, 100% 3 nM vasopressin | 0.25% of 320,000 active;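 active = activation above the mean activation of all tested compounds plus 3 SD, per screening run, cut at about 20% in these data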;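 also: signal is peak over basal fluorescence ratio across a 100 second FLIPR read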
Target sequence (P37288 whole entry, looked up): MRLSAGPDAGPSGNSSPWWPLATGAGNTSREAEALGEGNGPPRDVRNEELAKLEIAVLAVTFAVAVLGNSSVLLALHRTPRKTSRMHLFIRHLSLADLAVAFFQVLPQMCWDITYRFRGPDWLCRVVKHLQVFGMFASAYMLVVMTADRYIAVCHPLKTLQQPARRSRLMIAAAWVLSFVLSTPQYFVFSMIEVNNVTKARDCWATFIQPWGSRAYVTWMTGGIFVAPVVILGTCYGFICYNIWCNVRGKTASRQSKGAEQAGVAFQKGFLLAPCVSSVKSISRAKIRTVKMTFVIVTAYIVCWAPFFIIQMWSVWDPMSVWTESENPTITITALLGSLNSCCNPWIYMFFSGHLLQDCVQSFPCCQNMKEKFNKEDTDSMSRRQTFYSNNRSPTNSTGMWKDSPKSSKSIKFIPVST
TRPML3 ag: activates the human TRPML3 channel | 0.29% of 220,000 active | Q8TDD5 | activation, % at 3 µM | HEK293 TRPML3-YFP, Fluo-8 calcium fluorescence; 100% = the carbachol control signal;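 active = activation above its plate's cutoff, the mean activation of the plate's test wells plus 3 SD, cut at about 12% in these data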;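 also: 0% = DMSO only wells and 100% = carbachol wells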
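Material: HEK293 cells stably carrying human TRPML3-YFP; compound dosing: single dose, 3 µM final nominal compound, 0.3% DMSO final; incubation: 1-h 37 °C dye load, 5-s basal, 120-s post-compound reads; technique: Fluo-8 intracellular calcium fluorescence, excitation 470-495 nm, emission 515-575 nm; read-out basis: percent activation from peak-to-basal fluorescence ratio, scaled between DMSO and carbachol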
OXTR ag: activates the human oxytocin receptor; CHO-OTR cells, Fluo-8 calcium fluorescence; normalized: DMSO 0%, oxytocin 100%; activation, % at 3 µM; 0.32% of 320,000 active; AID 2435;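 active = activation above the mean of all tested compounds plus 3 SD, cutoff set per screening run, cut at about 20% in these data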;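 also: peak over basal fluorescence ratio from a 100 s FLIPR kinetic read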
OXTR ag confirm: confirmation of human oxytocin receptor agonists. shares compounds with OXTR ag. CHO-OTR cells, Fluo-8 calcium fluorescence, agonist. activation, % at 3 µM. 20% of 390 active;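 active = mean activation above about 20% derived from the earlier single-dose screen, limit read from the data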;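 also: peak over minimum fluorescence ratio per well during a 100 second FLIPR read; 0% = DMSO alone and 100% = oxytocin high control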
V1R ag counter 3x: V1R agonism in triplicate, counter-screen for OXTR agonists; activation, % at 3 µM; 10% of 390 active; CHO-V1R cells, Fluo-8 calcium fluorescence, agonist; shares compounds with OXTR ag;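 active = mean activation over triplicate exceeds the hit threshold set in the earlier primary screen, cut at about 20% in these data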;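 also: peak over basal fluorescence ratio within a 100 second read; 0% = DMSO alone and 100% = 3 nM vasopressin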
The depositor's hits bear a star; . = no result given.

SMILES | CRFBP-R2 agonist | OXTR potentiator | zfTRPN1 agonist | V1R ag counter | TRPML3 ag | OXTR ag | OXTR ag confirm | V1R ag counter 3x
CC1=NN(c2ccc(Cl)cc2)C(=O)C1C(c1ccccc1O)c1c(C)[nH]n(-c2ccc(Cl)cc2)c1=O (configuration not stated) | 8.5 | -9.2 | 2.1 | 13.2 | 0.7 | 19.7* | -0.5 | 1.0
CCOC(=O)C1=C(N)N2C(=O)C(C)SC2=C(C(=O)OC)C1c1ccccc1OC (configuration not stated) | 21.1 | -18.2 | -0.1 | 12.6 | 0.1 | 31.1* | 6.9 | 7.9
O=C(NCC(c1ccco1)N1CCCC1)c1ccc(Cl)cc1 (configuration not stated) | 0.1 | -5.8 | -0.5 | -0.3 | 1.2 | 0.2 | . | .
CCOC(=O)c1c(C)n(-c2ccc(C)cc2)c2ccc(OCC(O)CNCC3CCCO3)cc12 (configuration not stated) | -1.1 | -11.4 | -1.4 | 10.2 | 0.0 | 20.2* | 9.0 | 2.7
Cc1cccc(C)c1N(CC(=O)NCc1ccco1)C(=O)CNS(=O)(=O)c1ccc(F)cc1 | -0.1 | -8.6 | . | 1.0 | . | -0.1 | . | .
O=[N+]([O-])c1cccc(/C=N/Nc2nc(NCc3ccccc3)nc(N3CCOCC3)n2)c1O | 68.5* | -31.3 | 1.2 | 17.0 | 0.3 | 24.1* | 18.7 | 16.5
CSc1nc(-c2ccccc2)c(-c2ccccc2)[nH]1 | -1.6 | -19.7 | -1.6 | 18.2 | -0.8 | 22.7* | -0.9 | 0.2
CCOC(=O)N1CCN(C(=O)C(C)N(c2ccc(Oc3ccccc3)cc2)S(C)(=O)=O)CC1 (configuration not stated) | -2.5 | -21.5 | 1.3 | 6.1 | 0.7 | 3.5 | . | .
COC(=O)c1sc2ncn(CC(=O)NCCc3ccc(OC)c(OC)c3)c(=O)c2c1C | -2.2 | -7.6 | -0.8 | 0.5 | 1.0 | -0.3 | . | .
COc1ccc(CC(=O)NC(=S)Nc2ccc(S(=O)(=O)NC(C)(C)C)cc2)cc1 | 6.9 | -23.4 | 13.4 | 17.1 | 6.5 | 20.0* | 17.1 | 15.2
C[C@@H]1CN([C@@H](C)CO)C(=O)CCCn2nncc2CO[C@H]1CN(C)C(=O)NC1CCCCC1 | -0.8 | . | . | . | . | . | . | .
COc1ccc(CN2CCC(C(=O)c3ccc(Cl)cc3)CC2)cc1 | 1.4 | -1.2 | . | 1.5 | . | 2.0 | . | .
C=CCNc1ncnc2c1[nH]c1ccc(Cl)cc12 | 17.0 | -6.5 | 7.9 | 12.2 | 5.8 | 21.6* | 11.5 | 9.8
COc1cccc(C(=O)Nc2ccc(NC(=O)Cc3ccccc3)cc2)c1 | -1.1 | -5.5 | . | 2.3 | . | 23.9* | -0.2 | 0.3
O=C(NCc1ccccn1)c1nc(Cn2cc([N+](=O)[O-])cn2)no1 | -1.1 | -4.8 | . | 1.5 | . | 0.5 | . | .
O=C(COC(=O)C1CCC1)NCc1ccccc1 | 0.7 | -10.3 | . | 0.2 | . | -0.6 | . | .
O=[N+]([O-])c1cccc(-c2nnc3ccc4ccccc4n23)c1 | -1.4 | -4.3 | -0.5 | -1.1 | 0.9 | -1.6 | . | .
CC(CNc1ccc(Cl)cc1)(CNc1ccc(Cl)cc1)[N+](=O)[O-] | -1.5 | . | . | . | . | . | . | .
CC(C)NCC(O)Cn1c2c(c3ccccc31)CCc1c-2cnn1-c1ccccc1 (configuration not stated) | -0.2 | -22.5 | 0.7 | 19.4 | 2.2 | 21.8* | 11.6 | 6.2
CC(=O)c1ccc(N2CCN(c3ccccc3O)CC2)c([N+](=O)[O-])c1 | 0.1 | -33.2 | . | 14.8 | . | 23.4* | 14.4 | 12.5
CC1CCCC(NC(=O)CSc2ncccn2)C1C (configuration not stated) | 2.9 | -2.9 | . | -0.3 | . | -0.3 | . | .
Cc1c2ccccc2nc2c(F)c(NC(C)C)c(F)c(F)c12 | 2.5 | -5.6 | 0.6 | 10.6 | 1.1 | 20.4* | 51.4* | 66.0*
CC(C(=O)Nc1ccc2c(c1)OCO2)c1ccc([N+](=O)[O-])cc1 (configuration not stated) | 17.6 | -16.9 | 8.5 | 19.4 | 5.2 | 20.3* | 21.9* | 18.4
CCCCOc1ccc(CSCCN)cc1Cl | 1.1 | -12.6 | 0.6 | 12.6 | 1.6 | 21.3* | 7.0 | 1.7
CN1CCS/C1=C/C=C1\SC(=S)N(CC(=O)O)C1=O | 149.0* | -6.9 | 21.3* | 19.1 | 10.0 | 33.2* | 31.3* | 38.5*
SMILES | CRFBP-R2 agonist | OXTR potentiator | zfTRPN1 agonist | V1R ag counter | TRPML3 ag | OXTR ag | OXTR ag confirm | V1R ag counter 3x
CN1CCc2c(n(CC(O)CNCc3ccccc3)c3ccccc23)C1=O (configuration not stated) | 0.9 | -6.4 | -0.6 | 0.0 | 0.7 | -0.3 | . | .
O=C(NC(=S)NNC(=O)[C@H]1C[C@@H]1c1ccccc1)c1ccc(F)cc1 | 17.2 | -19.0 | 15.3 | 17.9 | 5.0 | 34.7* | 21.6* | 38.8*
COc1cc(CNCCO)cc(Cl)c1OCc1ccc(Cl)cc1Cl | 34.9 | -7.3 | 2.0 | 8.8 | 3.9 | 20.0* | 7.5 | 2.2
CCN(CC)C(=O)Cn1c(C)c(/C=C/c2cc[n+](C)cc2)c2ccccc21 | 29.6 | -10.0 | . | 0.5 | . | 0.1 | . | .
COc1cccc(NC(=O)/C=C/c2ccc(S(=O)(=O)N3CCOCC3)cc2)c1 | -1.8 | -4.0 | . | 3.3 | . | 3.2 | . | .
O=C(CN1CCN(S(=O)(=O)c2cccc(Cl)c2)CC1)NCC1(N2CCOCC2)CCCCC1 | -1.4 | -0.9 | . | 0.1 | . | -0.4 | . | .
Cc1cccc(CSc2ccc3nnc(-c4cccs4)n3n2)c1 | 2.7 | -11.9 | -1.0 | -0.1 | 0.2 | -1.1 | . | .
CCCC1(c2ccccc2)NC(=O)N(CC(=O)Nc2cc(C)ccc2OC)C1=O (configuration not stated) | 2.7 | -12.5 | . | 7.0 | . | 23.7* | 9.6 | 4.3
Cc1ccc(-c2nn(-c3ccccc3)cc2C2CC(c3cccs3)=NN2C(=O)CCCC(=O)O)cc1 (configuration not stated) | -2.7 | -11.8 | 2.6 | 18.7 | 0.7 | 23.1* | 7.4 | 2.5
COc1ccc(NC(=O)Cc2nnc(SCC(=O)NC3CCCC3)n2C)cc1 | 1.2 | -5.6 | . | 0.3 | . | -0.1 | . | .
Cc1ccccc1C(=O)OCC(=O)Nc1cccc(S(=O)(=O)NC2=NCCC2)c1 | 0.4 | -2.5 | . | 1.4 | . | 0.2 | . | .
Cc1ccc(C(=O)CCC(=O)OCC(=O)NNC(=O)c2ccc([N+](=O)[O-])cc2)cc1 | -0.6 | -5.1 | . | 2.1 | . | 3.0 | . | .
